Values after ≈ are worked out from the molar mass of the structure shown.
How the values were obtained:
[1] = test system: Streptococcus pneumoniae; assay: Antibacterial activity against penicillin-resistant Streptococcus pneumoniae 24 by macrodilution method; assay type: functional
Outline: (§1)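 CLSI broth macrodilution MICs. The S. aureus set is 5 MRSA strains (hVISA, VISA, VRSA) plus 1 MSSA. The S. pneumoniae set is 7 clonally unrelated clinical isolates, categorised by penicillin G against 2006 CLSI M100-S17 criteria (resistant ≥2 μg/ml, susceptible ≤0.06 μg/ml).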

[2] = test system: Streptococcus pneumoniae; assay: Antibacterial activity against penicillin-resistant Streptococcus pneumoniae 2527 by macrodilution method; assay type: functional; outline: as §1
[3] = test system: Staphylococcus aureus; assay: Antibacterial activity against methicillin-resistant, heteroresistant vancomycin-intermediate, beta-lactamase-negative Staphylococcus aureus 873 by macrodilution method; assay type: functional; outline: as §1
[4] = test system: Staphylococcus aureus; assay: Antibacterial activity against methicillin-, vancomycin-resistant, beta-lactamase-positive Staphylococcus aureus 510 by macrodilution method; assay type: functional; outline: as §1
[5] = test system: Staphylococcus aureus; assay: Antibacterial activity against methicillin-, linezolid-resistant, vancomycin-intermediate, beta-lactamase-positive Staphylococcus aureus 2149A by macrodilution method; assay type: functional; outline: as §1
[6] = Binding affinity to methicillin-, vancomycin-resistant, beta-lactamase-positive Staphylococcus aureus 510 PBP1 by competitive binding assay
[7] = Binding affinity to methicillin-, linezolid-resistant, vancomycin-intermediate, beta-lactamase-positive Staphylococcus aureus 2149A PBP1 by competitive binding assay
[8] = Binding affinity to against methicillin-, daptomycin-resistant, vancomycin-intermediate, beta-lactamase-positive Staphylococcus aureus 25 PBP1 by competitive binding assay
Outline: (§2)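 MRSA strain harvested in stationary phase (OD600 >2.00). Membranes prepared by enzymatic lysis, freeze-thaw, sonication and ultracentrifugation, then preincubated with clavulanic acid 1 mg/ml. β-Lactam competition 10 min at 37°C, then Bocillin FL 40 μg/ml, 15 min at 37°C. SDS-PAGE, 520 nm imaging; IC50 = 50% inhibition of Bocillin FL labeling; 3 membrane isolations.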

[9] = Binding affinity to methicillin-, vancomycin-susceptible Staphylococcus aureus ATCC 29213 PBP2 by competitive binding assay
Outline: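 MSSA grown in brain heart infusion broth and harvested at OD600 0.3–0.4. Lysed with lysozyme, lysostaphin, DNase I, freeze-thaw and sonication; membranes collected at 100,000 × g. Membranes (100 μg protein) incubated with β-lactam 10 min at 37°C, then Bocillin FL 40 μg/ml, 15 min at 37°C. SDS-PAGE, fluorescence at 520 nm. IC50 is 50% inhibition of Bocillin FL binding; 3 membrane isolations.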

[10] = Binding affinity to methicillin-, vancomycin-resistant, beta-lactamase-positive Staphylococcus aureus 510 PBP2 by competitive binding assay
[11] = molecular target: T1, MecA (Staphylococcus aureus, UniProt Q7DHH4); assay: Binding affinity to methicillin-resistant, heteroresistant vancomycin-intermediate, beta-lactamase-negative Staphylococcus aureus 873 PBP2a by competitive binding assay
T1 sequence (Q7DHH4 whole entry): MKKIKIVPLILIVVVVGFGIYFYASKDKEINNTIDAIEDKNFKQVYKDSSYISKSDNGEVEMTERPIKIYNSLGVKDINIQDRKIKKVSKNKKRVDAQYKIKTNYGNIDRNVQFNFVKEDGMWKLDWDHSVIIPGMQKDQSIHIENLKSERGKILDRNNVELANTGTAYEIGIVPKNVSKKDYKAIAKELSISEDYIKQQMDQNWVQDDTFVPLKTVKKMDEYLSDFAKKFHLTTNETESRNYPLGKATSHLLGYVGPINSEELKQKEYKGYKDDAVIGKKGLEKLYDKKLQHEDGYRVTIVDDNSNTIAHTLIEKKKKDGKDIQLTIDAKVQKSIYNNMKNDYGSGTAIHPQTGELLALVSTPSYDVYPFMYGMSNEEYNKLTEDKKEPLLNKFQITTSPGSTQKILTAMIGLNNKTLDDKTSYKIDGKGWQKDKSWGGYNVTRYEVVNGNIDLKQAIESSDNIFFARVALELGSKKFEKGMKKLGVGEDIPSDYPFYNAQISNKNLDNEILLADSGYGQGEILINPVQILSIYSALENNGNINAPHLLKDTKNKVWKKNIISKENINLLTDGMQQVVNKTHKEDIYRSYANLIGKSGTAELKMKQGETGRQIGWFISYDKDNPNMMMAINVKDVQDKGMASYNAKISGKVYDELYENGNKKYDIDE
Outline: (§3)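 MRSA grown in brain heart infusion and harvested in exponential phase (OD600 0.3–0.4). Membranes prepared by lysozyme/lysostaphin/DNase, freeze-thaw and sonication, then ultracentrifugation. Membranes preincubated with clavulanic acid 1 mg/ml to saturate PBPs other than PBP2a. Then β-lactam 10 min at 37°C and Bocillin FL 40 μg/ml, 15 min at 37°C. SDS-PAGE fluorescence; IC50 = 50% inhibition of Bocillin FL binding; 3 isolations.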

[12] = molecular target: T1, MecA; assay: Binding affinity to methicillin-, vancomycin-resistant, beta-lactamase-positive Staphylococcus aureus 510 PBP2a by competitive binding assay; outline: as §3
[13] = molecular target: T1, MecA; assay: Binding affinity to methicillin-, linezolid-resistant, vancomycin-intermediate, beta-lactamase-positive Staphylococcus aureus 2149A PBP2a by competitive binding assay; outline: as §3
[14] = molecular target: T1, MecA; assay: Binding affinity to methicillin-resistant, vancomycin-intermediate, beta-lactamase-positive Staphylococcus aureus 1287 PBP2a by competitive binding assay; outline: as §3
[15] = molecular target: T1, MecA; assay: Binding affinity to against methicillin-, daptomycin-resistant, vancomycin-intermediate, beta-lactamase-positive Staphylococcus aureus 25 PBP2a by competitive binding assay; outline: as §2
[16] = Binding affinity to methicillin-, vancomycin-resistant, beta-lactamase-positive Staphylococcus aureus 510 PBP3 by competitive binding assay
[17] = Binding affinity to methicillin-, linezolid-resistant, vancomycin-intermediate, beta-lactamase-positive Staphylococcus aureus 2149A PBP3 by competitive binding assay
[18] = Binding affinity to methicillin-resistant, vancomycin-intermediate, beta-lactamase-positive Staphylococcus aureus 1287 PBP3 by competitive binding assay
[19] = Binding affinity to against methicillin-, daptomycin-resistant, vancomycin-intermediate, beta-lactamase-positive Staphylococcus aureus 25 PBP3 by competitive binding assay; outline: as §2
[20] = Binding affinity to methicillin-, vancomycin-susceptible Staphylococcus aureus ATCC 29213 PBP4 by competitive binding assay
Outline: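 S. aureus grown in brain heart infusion broth and harvested at OD600 0.3 to 0.4. Membranes were prepared by lysozyme/lysostaphin/DNase I treatment, freeze-thaw, sonication and ultracentrifugation. Membranes (100 μg total protein) were preincubated with β-lactam for 10 min at 37°C, then labeled with 40 μg/ml Bocillin FL for 15 min at 37°C. SDS-PAGE with fluorescence imaging at 520 nm. IC50 is 50% inhibition of Bocillin FL binding; 3 membrane isolations.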

[21] = Binding affinity to methicillin-resistant, heteroresistant vancomycin-intermediate, beta-lactamase-negative Staphylococcus aureus 873 PBP4 by competitive binding assay
[22] = Binding affinity to methicillin-, linezolid-resistant, vancomycin-intermediate, beta-lactamase-positive Staphylococcus aureus 2149A PBP4 by competitive binding assay
[23] = Binding affinity to methicillin-resistant, vancomycin-intermediate, beta-lactamase-positive Staphylococcus aureus 1287 PBP4 by competitive binding assay

CO/N=C(\C(=O)N[C@@H]1C(=O)N2C(C(=O)O)=C(COC(C)=O)CS[C@H]12)c1csc(N)n1 [CEFOTAXIME]
MIC [1]: 1 µg/mL (≈ 2.2 µM) | MIC [2]: 0.015 µg/mL (≈ 0.0329 µM) | MIC [3]: > 64 µg/mL | MIC [4]: > 64 µg/mL | MIC [5]: 32 µg/mL (≈ 70.3 µM) | IC50 [6]: 0.5 µg/mL (≈ 1.1 µM) | IC50 [7]: 4 µg/mL (≈ 8.78 µM) | IC50 [8]: 16 µg/mL (≈ 35.1 µM) | IC50 [9]: 0.25 µg/mL (≈ 0.549 µM) | IC50 [10]: 0.25 µg/mL (≈ 0.549 µM) | IC50 [11]: > 281 µM | IC50 [12]: 2200 nM | IC50 [13]: > 281 µM | IC50 [14]: 4.39 µM | IC50 [15]: 1100 nM | IC50 [16]: 0.25 µg/mL (≈ 0.549 µM) | IC50 [17]: 2 µg/mL (≈ 4.39 µM) | IC50 [18]: 1 µg/mL (≈ 2.2 µM) | IC50 [19]: 1 µg/mL (≈ 2.2 µM) | IC50 [20]: > 8 µg/mL | IC50 [21]: > 128 µg/mL | IC50 [22]: > 128 µg/mL | IC50 [23]: > 128 µg/mL

CO/N=C(\C(=O)N[C@@H]1C(=O)N2C(C(=O)O)=C(CSc3nc(=O)c(O)nn3C)CS[C@H]12)c1csc(N)n1 [CEFTRIAXONE]
MIC [1]: 2 µg/mL (≈ 3.61 µM) | MIC [2]: 0.03 µg/mL (≈ 0.0541 µM) | MIC [3]: > 64 µg/mL | MIC [4]: > 64 µg/mL | MIC [5]: 64 µg/mL (≈ 115 µM) | IC50 [6]: 0.5 µg/mL (≈ 0.902 µM) | IC50 [7]: 4 µg/mL (≈ 7.21 µM) | IC50 [8]: 16 µg/mL (≈ 28.9 µM) | IC50 [9]: 0.25 µg/mL (≈ 0.451 µM) | IC50 [10]: 0.25 µg/mL (≈ 0.451 µM) | IC50 [11]: > 231 µM | IC50 [12]: 1800 nM | IC50 [13]: 3.61 µM | IC50 [14]: 3.61 µM | IC50 [15]: 451 nM | IC50 [16]: 0.25 µg/mL (≈ 0.451 µM) | IC50 [17]: 2 µg/mL (≈ 3.61 µM) | IC50 [18]: 1 µg/mL (≈ 1.8 µM) | IC50 [19]: 1 µg/mL (≈ 1.8 µM) | IC50 [20]: > 8 µg/mL | IC50 [21]: > 128 µg/mL | IC50 [22]: > 128 µg/mL | IC50 [23]: > 128 µg/mL

CC1(C)S[C@@H]2[C@H](NC(=O)Cc3ccccc3)C(=O)N2[C@H]1C(=O)O [PENICILLIN G]
MIC [1]: 4 µg/mL (≈ 12 µM) | MIC [2]: 2 µg/mL (≈ 5.98 µM) | MIC [3]: 8 µg/mL (≈ 23.9 µM) | MIC [4]: 32 µg/mL (≈ 95.7 µM) | MIC [5]: 64 µg/mL (≈ 191 µM) | IC50 [6]: 128 µg/mL (≈ 383 µM) | IC50 [7]: 2 µg/mL (≈ 5.98 µM) | IC50 [8]: 0.5 µg/mL (≈ 1.5 µM) | IC50 [9]: 8 µg/mL (≈ 23.9 µM) | IC50 [10]: 64 µg/mL (≈ 191 µM) | IC50 [11]: 191 µM | IC50 [12]: 191000 nM | IC50 [13]: 5.98 µM | IC50 [14]: 12 µM | IC50 [15]: 12000 nM | IC50 [16]: 4 µg/mL (≈ 12 µM) | IC50 [17]: 2 µg/mL (≈ 5.98 µM) | IC50 [18]: 0.25 µg/mL (≈ 0.748 µM) | IC50 [19]: 0.5 µg/mL (≈ 1.5 µM) | IC50 [20]: > 8 µg/mL | IC50 [21]: > 128 µg/mL | IC50 [22]: > 128 µg/mL | IC50 [23]: 4 µg/mL (≈ 12 µM)

From ChEMBL document CHEMBL1255453, “Affinity of ceftaroline and other beta-lactams for penicillin-binding proteins from Staphylococcus aureus and Streptococcus pneumoniae” (Antimicrob Agents Chemother, 2010)
